Calls of active or inactive are those of the source. The calls are words filed in the database; no cut-off is given here.
How the values were obtained:
MDA-MB-231 [1] = experiment: Cytotoxicity against human MDA-MB-231 cells at 25 to 100 uM after 24 hrs by MTT assay; assay type: functional, cell-based
Outline: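 Cells seeded at 5 × 10^4/well, grown 24 h in complete medium, exposed 0–100 µM for 24 h (control 0.2% DMSO). Medium replaced, MTT added for 4 h, formazan dissolved in DMSO, absorbance read at 570 nm.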

MDA-MB-231 [2] = experiment: Antimetastatic activity against human MDA-MB-231 cells assessed as inhibition of anchorage-independent colony formation after 21 days by inverted microscopy; assay type: functional, cell-based
Outline: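 Cells pretreated 0–20 µM for 24 h, then 5 × 10^3 cells suspended in 0.33% agarose with 10% FBS over 0.5% agarose base layer; grown at 37 °C, 5% CO2. Colonies counted after 21 days under inverted microscope at 40×; 3 independent experiments, means ± SD.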

MDA-MB-231 [3] = experiment: Antimetastatic activity against human MDA-MB-231 cells assessed as inhibition of wound closure activity up to 20 uM at 12 hrs by scratch motility assay; assay type: functional, cell-based
MDA-MB-231 [4] = experiment: Antiinvasive activity against human MDA-MB-231 cells assessed as F-actin reorganization at 20 uM incubated 24 hrs post-serum starvation measured after 12 hrs by TRITC-conjugated phalloidin staining method; assay type: functional, cell-based
Outline: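 Cells seeded, serum-starved (0.1%) overnight, then exposed for 12 h in DMEM with 10% FBS. Fixed in 4% paraformaldehyde 10 min, permeabilized with 0.1% Triton X-100 5 min, F-actin stained with TRITC-phalloidin (500 ng/ml) 1 h; imaged by fluorescence microscopy at 100×.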

[5] = biological target: Focal adhesion kinase 1 (Homo sapiens) (UniProt Q05397); experiment: Inhibition of FAK phosphorylation in human MDA-MB-231 cells after 12 hrs by Western blot analysis; assay type: cell-based
Outline: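 Cells exposed 0–20 µM for 12 h; lysates in RIPA buffer immunoblotted with phospho-FAK, total FAK and β-actin antibodies; HRP secondary, chemiluminescence, densitometry.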

MDA-MB-231 [6] = experiment: Antiinvasive activity against human MDA-MB-231 cells pretreated for 12 hrs followed by compound-wash out measured after 12 hrs by Boyden chamber assay; assay type: functional, cell-based
Outline: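 Cells pretreated 12 h, resuspended in serum-free medium (2 × 10^5 cells/ml) in upper chamber coated with Matrigel diluted 1:25; 10% FBS medium below. After 12 h, non-invaded cells removed; invaded cells methanol-fixed, Giemsa-stained, counted at 200× in 5 random fields per replicate (n = 4), averaged.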

MDA-MB-231 [7] = experiment: Downregulation of MMP2 expression in human MDA-MB-231 cells at 5 to 20 uM after 12 hrs by Western blot analysis; assay type: functional, cell-based
Outline: (§1)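 Cells exposed to 5, 10 or 20 µM for 12 h; lysed in RIPA buffer (pH 7.5) with protease/phosphatase inhibitors. 50–100 µg protein run on SDS-PAGE, transferred to nitrocellulose, probed with phospho-specific and total antibodies (β-actin loading control), HRP secondary, ECL detection, densitometry.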

MDA-MB-231 [8] = experiment: Downregulation of MMP9 expression in human MDA-MB-231 cells at 0.5 to 1 uM after 12 hrs by Western blot analysis; assay type: functional, cell-based
MDA-MB-231 [9] = experiment: Upregulation of TIMP1 expression in human MDA-MB-231 cells at 0.5 to 1 uM after 12 hrs by Western blot analysis; assay type: functional, cell-based
MDA-MB-231 [10] = experiment: Upregulation of TIMP2 expression in human MDA-MB-231 cells at 1 to 3.5 uM after 12 hrs by Western blot analysis; assay type: functional, cell-based
[11] = biological target: T1, NF-kappa-B inhibitor alpha (Homo sapiens) (UniProt P25963); experiment: Inhibition of IkappaBalpha phosphorylation in human MDA-MB-231 cells at 5 to 20 uM after 12 to 24 hrs by Western blot analysis; assay type: cell-based
T1 sequence (whole entry): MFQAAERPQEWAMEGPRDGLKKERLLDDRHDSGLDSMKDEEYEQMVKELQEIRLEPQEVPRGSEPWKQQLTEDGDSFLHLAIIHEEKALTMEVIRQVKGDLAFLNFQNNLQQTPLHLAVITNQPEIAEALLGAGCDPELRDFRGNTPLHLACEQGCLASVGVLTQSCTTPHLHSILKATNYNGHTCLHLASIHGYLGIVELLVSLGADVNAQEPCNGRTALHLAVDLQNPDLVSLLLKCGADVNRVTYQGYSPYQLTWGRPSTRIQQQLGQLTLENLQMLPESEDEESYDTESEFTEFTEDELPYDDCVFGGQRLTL

[12] = biological target: T1, NF-kappa-B inhibitor alpha (Homo sapiens); experiment: Inhibition of IkappaBalpha phosphorylation in human MDA-MB-231 cells after 12 hrs by Western blot analysis; assay type: cell-based
Outline: (§2)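 For the time course, cells exposed to 20 µM for various times; for dose response, 5, 10 or 20 µM for 12 h. Lysates immunoblotted with phospho-IκB-α and total IκB-α antibodies, HRP secondary, chemiluminescence detection, densitometry.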

[13] = biological target: Mitogen-activated protein kinase; ERK1/ERK2 (Homo sapiens) (UniProt P27361+P28482); experiment: Inhibition of ERK 1/2 phosphorylation in human MDA-MB-231 cells at 5 to 20 uM after 12 hrs by Western blot analysis; assay type: cell-based; outline: as §1
SK-HEP1 = experiment: Antiinvasive activity against human SKHEP1 cells; assay type: functional, cell-based
MDA-MB-231 [14] = experiment: Downregulation of MMP2 in human MDA-MB-231 cells at 10 uM by Western blot analysis; assay type: functional, cell-based
Outline: (§3)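 MDA-MB-231 cells in DMEM with 10% FBS at 37 °C were treated for 12 h. Whole-cell lysates were made in RIPA buffer (pH 7.5) at 4 °C, then SDS-PAGE, nitrocellulose transfer, and immunoblotting for MMP-2 and MMP-9, with β-actin as loading control. Detection was by HRP secondary antibody and chemiluminescence. Relative band density was quantified by densitometry.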

MDA-MB-231 [15] = experiment: Downregulation of MMP9 in human MDA-MB-231 cells at 10 uM by Western blot analysis; assay type: functional, cell-based; outline: as §3
MDA-MB-231 [16] = experiment: Downregulation of MMP2 in human MDA-MB-231 cells at 50 uM by Western blot analysis; assay type: functional, cell-based
MDA-MB-231 [17] = experiment: Downregulation of MMP9 in human MDA-MB-231 cells at 50 uM by Western blot analysis; assay type: functional, cell-based
[18] = biological target: 72 kDa type IV collagenase (Homo sapiens) (UniProt P08253); experiment: Inhibition of MMP2 in human MDA-MB-231 cells at 20 uM up to 12 hrs by gelatin-zymogrphy; assay type: cell-based
Outline: (§4)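 Cells seeded at 4 × 10^5 cells/ml overnight, exposed to 20 µM for 0–12 h. Conditioned media run on 8% SDS-PAGE containing 0.1% gelatin (150 V, 3 h), SDS removed with 2% Triton X-100 washes, gels incubated in 10 mM CaCl2, 40 mM Tris-HCl pH 8.0 for 16 h at 37 °C, Coomassie-stained.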

[19] = biological target: Matrix metalloproteinase-9 (Homo sapiens) (UniProt P14780); experiment: Inhibition of MMP9 in human MDA-MB-231 cells at 20 uM up to 12 hrs by gelatin-zymogrphy; assay type: cell-based; outline: as §4
MDA-MB-231 [20] = experiment: Downregulation of MMP9 expression in human MDA-MB-231 cells at 0.1 to 0.9 uM after 12 hrs by Western blot analysis; assay type: functional, cell-based
MDA-MB-231 [21] = experiment: Upregulation of TIMP1 expression in human MDA-MB-231 cells at 0.2 to 0.8 uM after 12 hrs by Western blot analysis; assay type: functional, cell-based
MDA-MB-231 [22] = experiment: Upregulation of TIMP2 expression in human MDA-MB-231 cells at 1.1 to 3.6 uM after 12 hrs by Western blot analysis; assay type: functional, cell-based
[23] = biological target: T1, NF-kappa-B inhibitor alpha (Homo sapiens); experiment: Inhibition of IkappaBalpha phosphorylation in human MDA-MB-231 cells at 5 to 20 uM after 3 to 24 hrs by Western blot analysis; assay type: cell-based; outline: as §2
MDA-MB-231 [24] = experiment: Antiinvasive activity against human MDA-MB-231 cells xenografted in athymic nude BALB/c mouse assessed as decrease in lung size at 5 and 20 mg/kg, ip administered 3 times per week starting 1 week prior to xenografting measured after 5 weeks relative to control; assay type: functional, organism-based; design: dose 20 mg/kg
Outline: (§5)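 Female six-week-old BALB/c-nu mice (n = 6/group) dosed i.p. 3 times/week for 5 weeks (100 µl vehicle, or PBS). After 1 week, 1 × 10^6 cells injected into tail vein. Mice euthanized 4 weeks post-injection; lungs photographed, weighed, and H&E/hematoxylin sections examined for tumor cells. Means ± SD; one-way ANOVA with Dunnett's test.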

MDA-MB-231 [25] = experiment: Antiinvasive activity against human MDA-MB-231 cells xenografted in athymic nude BALB/c mouse assessed as decrease in lung weight at 5 and 20 mg/kg, ip administered 3 times per week starting 1 week prior to xenografting measured after 5 weeks relative to control; assay type: functional, organism-based; design: dose 20 mg/kg; outline: as §5
MDA-MB-231 [26] = experiment: Antiinvasive activity against human MDA-MB-231 cells xenografted in athymic nude BALB/c mouse assessed as decrease in lung metastasis at 5 and 20 mg/kg, ip administered 3 times per week starting 1 week prior to xenografting measured after 5 weeks by hematoxylin-staining relative to control; assay type: functional, organism-based; design: dose 20 mg/kg; outline: as §5

Chain of Focal adhesion kinase 1 (Homo sapiens) (Q05397 2-1052 limits assumed): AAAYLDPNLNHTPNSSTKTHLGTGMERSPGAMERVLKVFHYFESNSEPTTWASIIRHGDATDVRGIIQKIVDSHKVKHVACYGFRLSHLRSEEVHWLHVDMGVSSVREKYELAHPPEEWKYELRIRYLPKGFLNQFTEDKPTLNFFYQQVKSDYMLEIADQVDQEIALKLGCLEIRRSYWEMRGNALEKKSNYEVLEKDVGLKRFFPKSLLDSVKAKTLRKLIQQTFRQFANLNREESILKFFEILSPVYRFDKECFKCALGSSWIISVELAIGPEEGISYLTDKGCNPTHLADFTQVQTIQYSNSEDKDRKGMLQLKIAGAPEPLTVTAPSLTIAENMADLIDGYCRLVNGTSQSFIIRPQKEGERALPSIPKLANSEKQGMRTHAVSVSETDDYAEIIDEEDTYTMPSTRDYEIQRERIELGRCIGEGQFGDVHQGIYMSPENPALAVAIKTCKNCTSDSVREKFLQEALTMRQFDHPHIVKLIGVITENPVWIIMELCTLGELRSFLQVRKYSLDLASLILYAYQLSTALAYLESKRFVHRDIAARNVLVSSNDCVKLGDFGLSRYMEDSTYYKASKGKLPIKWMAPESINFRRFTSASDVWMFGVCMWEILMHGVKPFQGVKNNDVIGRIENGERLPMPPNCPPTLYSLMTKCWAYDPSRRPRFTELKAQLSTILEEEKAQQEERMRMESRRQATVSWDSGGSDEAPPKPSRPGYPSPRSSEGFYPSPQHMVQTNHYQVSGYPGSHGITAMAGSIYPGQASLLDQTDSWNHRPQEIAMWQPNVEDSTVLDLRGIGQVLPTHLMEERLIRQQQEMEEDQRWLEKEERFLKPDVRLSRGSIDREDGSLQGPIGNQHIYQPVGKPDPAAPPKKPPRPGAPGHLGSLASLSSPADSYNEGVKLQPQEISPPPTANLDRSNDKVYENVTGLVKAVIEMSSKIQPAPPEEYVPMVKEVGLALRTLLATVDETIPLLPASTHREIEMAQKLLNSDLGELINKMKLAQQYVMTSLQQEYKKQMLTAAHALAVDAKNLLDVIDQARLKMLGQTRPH
Chain of Mitogen-activated protein kinase; ERK1/ERK2 (Homo sapiens) (P27361 whole entry, looked up): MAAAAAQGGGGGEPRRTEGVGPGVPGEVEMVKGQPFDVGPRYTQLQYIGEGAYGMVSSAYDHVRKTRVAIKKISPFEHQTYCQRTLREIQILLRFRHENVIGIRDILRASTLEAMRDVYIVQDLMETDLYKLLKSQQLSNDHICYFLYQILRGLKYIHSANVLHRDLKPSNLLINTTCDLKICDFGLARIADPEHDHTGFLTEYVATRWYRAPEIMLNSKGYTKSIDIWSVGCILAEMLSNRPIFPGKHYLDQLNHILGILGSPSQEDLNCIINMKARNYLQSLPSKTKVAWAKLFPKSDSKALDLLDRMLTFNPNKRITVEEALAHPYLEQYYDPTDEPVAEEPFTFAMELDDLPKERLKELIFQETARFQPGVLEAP
Chain of Mitogen-activated protein kinase; ERK1/ERK2 (Homo sapiens) (P28482 whole entry, looked up): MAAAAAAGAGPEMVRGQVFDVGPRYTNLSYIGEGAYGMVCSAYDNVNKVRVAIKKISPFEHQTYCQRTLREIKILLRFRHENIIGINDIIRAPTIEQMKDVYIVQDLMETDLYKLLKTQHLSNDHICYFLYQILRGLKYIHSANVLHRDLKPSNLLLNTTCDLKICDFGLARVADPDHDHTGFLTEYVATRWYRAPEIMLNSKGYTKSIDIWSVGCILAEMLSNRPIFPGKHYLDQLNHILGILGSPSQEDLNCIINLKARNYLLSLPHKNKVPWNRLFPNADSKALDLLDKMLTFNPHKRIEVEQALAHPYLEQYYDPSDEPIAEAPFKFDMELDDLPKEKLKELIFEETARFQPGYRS
Chain of Matrix metalloproteinase-9 (Homo sapiens) (P14780 whole entry): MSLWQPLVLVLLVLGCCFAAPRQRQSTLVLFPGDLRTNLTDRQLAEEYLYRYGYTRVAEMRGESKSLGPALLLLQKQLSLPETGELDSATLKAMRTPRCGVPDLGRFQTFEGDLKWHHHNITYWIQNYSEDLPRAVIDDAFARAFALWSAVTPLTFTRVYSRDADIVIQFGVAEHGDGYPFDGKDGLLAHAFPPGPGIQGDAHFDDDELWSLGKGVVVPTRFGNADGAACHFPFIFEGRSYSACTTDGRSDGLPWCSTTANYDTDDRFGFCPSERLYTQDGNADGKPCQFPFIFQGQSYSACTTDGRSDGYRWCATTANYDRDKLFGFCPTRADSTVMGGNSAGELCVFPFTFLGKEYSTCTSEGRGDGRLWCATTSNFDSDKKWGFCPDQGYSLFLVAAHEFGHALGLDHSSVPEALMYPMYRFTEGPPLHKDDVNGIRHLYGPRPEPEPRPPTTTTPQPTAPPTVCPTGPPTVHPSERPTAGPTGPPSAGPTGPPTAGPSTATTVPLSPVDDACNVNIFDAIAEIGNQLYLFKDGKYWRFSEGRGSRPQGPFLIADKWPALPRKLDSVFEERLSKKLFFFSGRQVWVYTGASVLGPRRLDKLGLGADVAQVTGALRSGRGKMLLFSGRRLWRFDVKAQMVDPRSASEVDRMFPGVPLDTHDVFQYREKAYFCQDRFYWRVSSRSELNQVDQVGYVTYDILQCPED
Chain of 72 kDa type IV collagenase (Homo sapiens) (P08253 110-660 limits assumed): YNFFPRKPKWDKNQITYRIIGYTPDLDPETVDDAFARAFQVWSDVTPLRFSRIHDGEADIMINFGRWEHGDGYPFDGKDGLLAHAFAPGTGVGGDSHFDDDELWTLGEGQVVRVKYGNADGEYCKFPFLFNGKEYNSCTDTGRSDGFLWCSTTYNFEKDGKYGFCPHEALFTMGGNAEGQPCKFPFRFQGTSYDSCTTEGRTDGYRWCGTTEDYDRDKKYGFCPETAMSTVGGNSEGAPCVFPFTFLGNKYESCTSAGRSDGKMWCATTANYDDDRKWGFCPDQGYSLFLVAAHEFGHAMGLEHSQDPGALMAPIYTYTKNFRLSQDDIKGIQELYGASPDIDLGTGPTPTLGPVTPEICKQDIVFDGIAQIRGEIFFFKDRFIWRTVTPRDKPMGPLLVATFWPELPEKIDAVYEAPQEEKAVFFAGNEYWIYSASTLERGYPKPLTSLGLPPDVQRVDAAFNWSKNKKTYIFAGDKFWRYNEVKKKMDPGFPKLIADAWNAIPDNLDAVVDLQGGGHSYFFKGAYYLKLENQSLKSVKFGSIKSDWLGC

Row | inhibition [5] | inhibition [12] | inhibition [13] | SMILES | Activity (MDA-MB-231 [1]) | inhibition (MDA-MB-231 [2]) | inhibition (MDA-MB-231 [3]) | Activity (MDA-MB-231 [4]) | Activity (MDA-MB-231 [6]) | Activity (MDA-MB-231 [7]) | Activity (SK-HEP1) | also measured
1 | Dose-dependent effect | Dose-dependent effect | Active | COc1cc(O)c2c(c1)oc(=O)c1c3cc(O)c(O)cc3oc21 | Active | Dose-dependent effect | Active | Active | Dose-dependent effect | Active | Active | Activity (MDA-MB-231 [8]): Active; Activity (MDA-MB-231 [9]): Active; Activity (MDA-MB-231 [10]): Active; inhibition [11]: Active
2 |  |  |  | S=C(S)N1CCCC1 |  |  |  |  |  |  |  | Activity (MDA-MB-231 [14]): Active; Activity (MDA-MB-231 [15]): Active
3 |  |  |  | COc1cccc(-c2cc(=O)c3ccccc3o2)c1N |  |  |  |  |  |  |  | Activity (MDA-MB-231 [16]): Active; Activity (MDA-MB-231 [17]): Active
4 | Dose-dependent effect | Dose-dependent effect | Active | O=c1oc2cc(O)cc(O)c2c2oc3cc(O)c(O)cc3c12 | Active | Dose-dependent effect | Active | Active | Dose-dependent effect | Active | Active | inhibition [18]: Active; inhibition [19]: Active; Activity (MDA-MB-231 [20]): Active; Activity (MDA-MB-231 [21]): Active; Activity (MDA-MB-231 [22]): Active; inhibition [23]: Active; Activity (MDA-MB-231 [24]): Active; Activity (MDA-MB-231 [25]): Active; Activity (MDA-MB-231 [26]): Active
